We go through 1 molecule from ChEMBL document CHEMBL1153516, “Influence of the side chain next to C-terminal benzimidazole in opioid pseudopeptides containing the Dmt-Tic pharmacophore” (J Med Chem, 2009).

The experiment deals with Delta-type opioid receptor (Mus musculus, UniProt P32300). In words: Antagonist activity against delta opioid receptor in mouse vas deferens assessed as effect on deltorphin 2-induced contraction. Conditions: read-out: pA2 (converted). It counts as functional, tissue-based. An outline of the steps:
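pA2 was measured against the δ agonist deltorphin II in mouse vas deferens and determined by the Kosterlitz and Watt method.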

Non-standard residues stand in square brackets, D forms with d. Residues, ends and D or L forms follow the SMILES beside them. Dmt = Cc1cc(O)cc(C)c1C[C@H](N)C(=O)O; Tic = O=C(O)[C@@H]1Cc2ccccc2CN1

Sequence of Delta-type opioid receptor (P32300 whole entry): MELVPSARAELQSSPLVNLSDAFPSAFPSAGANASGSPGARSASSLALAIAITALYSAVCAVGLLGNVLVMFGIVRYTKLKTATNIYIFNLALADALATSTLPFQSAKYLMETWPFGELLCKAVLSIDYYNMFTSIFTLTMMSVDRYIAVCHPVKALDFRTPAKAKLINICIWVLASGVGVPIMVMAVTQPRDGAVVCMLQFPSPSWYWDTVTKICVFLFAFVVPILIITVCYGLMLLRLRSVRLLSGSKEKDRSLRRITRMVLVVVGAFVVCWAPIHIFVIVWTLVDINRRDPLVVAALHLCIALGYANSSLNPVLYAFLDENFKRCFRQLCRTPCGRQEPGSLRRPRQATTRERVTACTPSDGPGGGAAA

For the molecule `Cc1cc(O)cc(C)c1C[C@H](N)C(=O)N1Cc2ccccc2C[C@H]1C(=O)N[C@@H](Cc1ccccc1)C(=O)N[C@@H](Cc1ccccc1)C(=O)O` (H-[Dmt][Tic]FF-OH), the Kb was 0.2 nM.
